Screening data (PubChem BioAssay)
Only some compounds are listed: those with a hit (about 2.4% of all), similar ones and a draw of the others.
T cruzi inh: inhibitors of intracellular T. cruzi growth, primary screen, luminescence, NIH3T3 host cells. inhibition, % (no concentration beside the values). T. cruzi beta-gal in NIH3T3, 90 h. AID 1885, 2009. 1.4% of 300,000 active;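 active = mean inhibition across valid replicates above about 55%, limit read from the data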;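 also: signal also drops with host cell toxicity which is not excluded here; 0% = plate median of DMSO wells and 100% = zero luminescence signal; higher percent means less beta-gal luminescence so fewer parasites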
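Assay system: NIH/3T3 fibroblasts plus reporter T. cruzi. Amount: NIH/3T3 cells, 5,000 per well. Buffer or medium: DMEM, 2% fetal bovine serum. Doses: compound pinned at 50 nL/well, DMSO. Schedule: ≥90 h infection period, 3 h prior cell attachment. Signal: luminescent β-galactosidase signal after 60 min lysis. Read-out: parasite load inhibition, %.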
Fh CTSL1 inh: Fasciola hepatica cathepsin L1 inhibitors, primary screen, counter-screen for PFM18AAP inhibitor project, biochemical, QFRET, fluorogenic peptide substrate; inhibition, % at 5.96 µM; recombinant F. hepatica cathepsin L1, Z-Leu-Arg-MCA fluorescence; 0.49% of 300,000 active;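 active = inhibition above the mean of all tested compounds plus 3 SD, set per screening campaign, cut at about 17% in these data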;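 also: 0% = plate median of test compound wells and 100% = 1 µM Z-Phe-Ala-diazomethylketone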
p-CIP stab down: p/CIP-EGFP fusion destabilizers, primary screen, fluorescence, F442A cells | Q05BA5 | 16 h | decrease of EGFP signal, % at 10 µM | 0.01% of 290,000 active | AID 1984, 2009;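 active = EGFP signal decrease of at least 30% at 10 µM or well 3 SD below plate mean, unless failing retest; inactive = the rest, including hits failing retest or dose response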
Target sequence (Q05BA5 1-1403): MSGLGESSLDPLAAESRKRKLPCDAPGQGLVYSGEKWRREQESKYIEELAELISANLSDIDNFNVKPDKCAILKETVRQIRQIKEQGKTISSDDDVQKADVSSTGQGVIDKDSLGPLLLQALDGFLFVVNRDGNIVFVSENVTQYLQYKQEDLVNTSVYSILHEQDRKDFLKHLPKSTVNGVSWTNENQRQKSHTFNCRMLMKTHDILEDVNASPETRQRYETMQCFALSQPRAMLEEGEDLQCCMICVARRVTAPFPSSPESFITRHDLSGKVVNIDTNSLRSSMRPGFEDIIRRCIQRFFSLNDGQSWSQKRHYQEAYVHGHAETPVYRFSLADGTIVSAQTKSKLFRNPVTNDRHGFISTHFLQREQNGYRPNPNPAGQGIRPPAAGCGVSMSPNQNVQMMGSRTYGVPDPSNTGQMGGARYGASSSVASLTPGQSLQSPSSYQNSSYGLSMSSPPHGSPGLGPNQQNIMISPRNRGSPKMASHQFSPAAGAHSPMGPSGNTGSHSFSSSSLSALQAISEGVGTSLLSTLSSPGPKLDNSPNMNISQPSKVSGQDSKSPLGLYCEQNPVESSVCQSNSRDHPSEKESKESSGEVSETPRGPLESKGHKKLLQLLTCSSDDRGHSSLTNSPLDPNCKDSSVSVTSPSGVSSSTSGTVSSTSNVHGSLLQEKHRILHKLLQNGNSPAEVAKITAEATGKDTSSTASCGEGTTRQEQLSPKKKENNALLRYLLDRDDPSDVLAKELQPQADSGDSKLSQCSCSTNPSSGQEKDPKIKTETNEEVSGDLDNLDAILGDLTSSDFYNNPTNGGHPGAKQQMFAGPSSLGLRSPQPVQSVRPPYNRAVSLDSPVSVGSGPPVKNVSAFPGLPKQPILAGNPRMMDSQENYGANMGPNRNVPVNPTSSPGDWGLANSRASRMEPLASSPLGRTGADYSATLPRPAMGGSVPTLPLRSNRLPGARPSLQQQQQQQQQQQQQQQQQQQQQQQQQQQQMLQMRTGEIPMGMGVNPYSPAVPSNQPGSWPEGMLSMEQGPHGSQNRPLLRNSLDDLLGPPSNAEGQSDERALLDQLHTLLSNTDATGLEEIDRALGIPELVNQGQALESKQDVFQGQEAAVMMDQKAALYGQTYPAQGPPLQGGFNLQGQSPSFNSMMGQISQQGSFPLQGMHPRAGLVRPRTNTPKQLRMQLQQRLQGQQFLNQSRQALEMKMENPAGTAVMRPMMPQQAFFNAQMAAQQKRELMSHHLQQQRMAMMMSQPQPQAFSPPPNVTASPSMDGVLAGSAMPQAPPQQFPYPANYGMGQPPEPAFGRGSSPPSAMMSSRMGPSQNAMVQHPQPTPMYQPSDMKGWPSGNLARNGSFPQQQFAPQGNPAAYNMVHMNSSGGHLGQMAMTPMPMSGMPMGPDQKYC
H9c2 protect: cardioprotection against H2O2-induced cell death, primary screen, uHTS, H9c2 cells, ATPLite luminescence | protection from H2O2 cell death, % at 20 µM | H9c2 cardiomyocytes, H2O2 injury protection, 2 h | 0.63% of 360,000 active | AID 588492, 2011;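 active = compounds giving at least 50% protection of heart cells from peroxide-induced death in the single-dose screen, raw or plate-pattern-corrected value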;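 also: 0% = DMSO wells with peroxide and 100% = DMSO wells without peroxide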
JMJD2C inh: inhibitors of GASC-1 histone demethylase, primary screen, biochemical, fluorescence, DELFIA europium. Lysine-specific demethylase 4C (Homo sapiens), Q9H3R0. GST-JMJD2C(1-420) H3K9me3 demethylation. inhibition, % at 2.35 µM. 0.069% of 330,000 active. AID 2099, 2009;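 active = more than half of a compound's replicate wells show inhibition beyond 50%, single wells judged on their own value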;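 also: signal counts dimethyl H3K9 product captured on neutravidin plate; 0% = median of DMSO wells and 100% = 0.3 times that DMSO median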
PP5 primary: PP5 phosphatase inhibitors, primary screen, biochemical, fluorescence. Serine/threonine-protein phosphatase 5 (Homo sapiens), P53041. 0.18% of 320,000 active. AID 1987, 2009. inhibition, % at 6.7 µM. purified PP5c, OMFP substrate fluorescence;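 active = inhibition above the campaign's mean inhibition across all tested compounds plus 3 SD, cut at about 9.5% in these data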;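 also: 0% = DMSO only and 100% = 100 µM cantharidin control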
An asterisk follows results filed as active; / = no result shown.

SMILES | T cruzi inh | Fh CTSL1 inh | p-CIP stab down | H9c2 protect | JMJD2C inh | PP5 primary
N#CCSc1ccccc1NC(=O)CN1C(=O)C2CC=CCC2C1=O (stereo not drawn) | / | / | / | 5 | / | /
Cc1noc(C)c1NC(=O)N(C)C[C@H]1Oc2ccc(NC(=O)Cc3ccccc3)cc2C(=O)N([C@H](C)CO)C[C@@H]1C | / | / | / | 3 | 12 | /
COc1cc(-c2cc(NC(C)=O)c3ncc(-c4cc(OC)c(OC)c(OC)c4)n3c2)cc(OC)c1OC | / | / | / | 66* | / | /
Cc1cc(C)c(C#N)c(SCC(=O)C(C)(C)C)n1 | 72* | -2 | -2 | 4 | -5 | 2
O=C(CCC1CCN(Cc2nccs2)CC1)Nc1ccccc1 | / | / | / | 2 | / | /
Cc1c(C(=O)O)sc(S(=O)(=O)N2CCN(C(=O)CC(C)c3ccccc3)CC2)c1C(=O)O (stereo not drawn) | / | / | / | 2 | / | /
CCOc1ccc(/C=N/NC(=O)c2[nH]ncc2Br)c(O)c1 | 55* | 9 | -17 | -14 | 11 | 1
COc1cc(C(=O)Nc2cc(C)ccc2C)ccc1OCc1c(C)noc1C | / | / | / | -6 | -1 | /
O=C(O)c1ccc(NC2=C(n3nnc4ccccc43)C(=O)c3ccccc3C2=O)cc1 | 3 | 34* | -3 | -8 | -10 | -1
COCCn1c(-c2cccs2)csc1=Nc1cccnc1 | 7 | 19* | -12 | -1 | -9 | -1
COc1ccc(C(=O)/C=C/c2ccc(OC)cc2OC)c(O)c1 | -21 | -3 | 10 | -13 | 0 | 4
O=c1c(Cl)c(N2CCN(c3ccc(F)cc3)CC2)cnn1C12CC3CC(CC(C3)C1)C2 | 63* | 4 | -7 | -2 | -4 | 2
O=[N+]([O-])c1ccc(O)c(/C=N/Nc2ccc(Cl)nn2)c1 | 84* | 7 | -10 | 34 | 8 | 1
CC(=O)Nc1ccc(CN2CCCC(CCC(=O)NCc3ccccc3F)C2)cc1 (stereo not drawn) | 23 | 6 | 15 | 1 | -3 | 0
CC1CCN(S(=O)(=O)c2ccc(C(=O)N3CCCC3C(=O)O)cc2)CC1 (stereo not drawn) | / | / | / | -3 | 1 | -1
Cc1[nH][nH]c(=O)c1C(c1c(C)[nH][nH]c1=O)c1cn(Cc2cccc3ccccc23)c2ccccc12 | / | 3 | -17 | -31 | 68* | 3
COc1cccc(C2c3c(C)nn(-c4ccc([N+](=O)[O-])cc4)c3N=C3C(=O)Nc4ccccc4N32)c1 (stereo not drawn) | 63* | 3 | -15 | 56* | 1 | 1
CCC1CCCCN1c1nc(-c2ccncc2)nc2ccccc12 (stereo not drawn) | 63* | 3 | -3 | -7 | -4 | 3
CCC(C)NS(=O)(=O)c1cc2c3c(c1)CCC(=O)N3CCC2 (stereo not drawn) | -6 | 1 | 0 | 2 | -4 | 0
CN(C)C(=O)COc1ccc2ccc(=O)oc2c1 | 2 | 2 | -2 | 2 | 7 | 0
O=C(Nc1cc(S(=O)(=O)N2CCOCC2)ccc1-n1cncn1)c1ccc(Cl)cc1 | 63* | -3 | -6 | -11 | 10 | -3
CSc1nc2ccsc2c(=O)n1-c1ccccc1 | 11 | 18* | 9 | -8 | -4 | 2
Cc1cc2ccccc2c(=O)[nH]1 | 3 | 3 | -3 | 57* | 6 | 0
CC(C)OC(=O)c1sc2nc(-c3ccccc3)ccc2c1N | 19 | -1 | -7 | -13 | 3 | 4
CCN1C(=O)C(CC(=O)Nc2ccc(OC)cc2)N(CCc2ccc(OC)cc2)C1=S (stereo not drawn) | 13 | 7 | 20 | 5 | -1 | 6
SMILES | T cruzi inh | Fh CTSL1 inh | p-CIP stab down | H9c2 protect | JMJD2C inh | PP5 primary
Cc1cc(O)ccc1N1C(=O)c2cccc3cc([N+](=O)[O-])cc(c23)C1=O | 67* | 1 | -32 | 10 | 2 | 1
CC(C)(C)c1ccc(OCCCC(=O)NNC(=O)c2ccccc2O)cc1 | 28 | 3 | / | 52* | 4 | 1
Clc1ccc(CSc2nnc(-c3ccncc3)s2)cc1 | 59* | -1 | -3 | -2 | -6 | 3
CC(OC(=O)CCOc1ccccc1)C(=O)NC1CC1 (stereo not drawn) | -8 | -24 | / | 1 | -5 | -1
O=C(CSc1nnc(NC(=O)c2ccccc2F)s1)NCC1CCCO1 (stereo not drawn) | -5 | -1 | -11 | -8 | -1 | -1
COc1ccc(-c2csc(NC(=O)c3ccc(OCC(=O)N4CCOCC4)c(OC)c3)n2)cc1 | 44 | 3 | 7 | 44 | -3 | 2
O=c1cc(-c2ccc(O)c(O)c2)oc2cc(O)cc(O)c12 | -23 | -3 | -11 | 62* | -4 | 1
CC(=O)Nc1cccc(NC(=O)c2cc(-c3ccccn3)nc3ccc(Cl)cc23)c1 | -27 | 0 | 1 | -4 | 3 | 1
Cn1c(=O)c2[nH]c(NN=Cc3ccc(F)cc3)nc2n(C)c1=O | / | / | / | 20 | / | /
COc1ccc(C(=O)N/N=C/c2cc(Br)ccc2O)cc1OC | 56* | 0 | -10 | 60* | 3 | 2
Cc1nc2ccc(NC(=O)COc3ccccc3C)cc2s1 | 0 | -4 | -2 | 2 | 65* | -1
CC(=O)Nc1ccc(NC(=O)C2CCCN(C(=O)c3ccc(Cl)cc3)C2)cc1 (stereo not drawn) | -19 | -1 | -10 | -7 | -25 | -1
O=C(NCc1ccccc1)c1onc(CSc2ccc(Cl)cc2)c1C(=O)NCC1CC1 | 4 | -2 | / | -12 | 3 | 2
O=C(NC(=S)Nc1ccc(S(=O)(=O)N2CCCCC2)cc1)c1ccccc1 | -18 | 3 | -10 | -16 | 1 | 3
C/C(=N\Nc1nc(C)cc(-c2ccccc2)n1)c1ccc(C)o1 | -4 | 3 | -2 | 48* | 9 | 1
CCNC(=S)Nc1ccc2c(c1)oc1ccccc12 | -8 | 1 | / | -5 | -5 | -1
Cc1ccc(C)c2sc(N3CCN(C(=O)c4ccc([N+](=O)[O-])o4)CC3)nc12 | 51 | 0 | / | -4 | -11 | 1
